# Measurements reported in PubChem BioAssay AID2541 (The Scripps Research Institute Molecular Screening Center, 2010).
# Active and inactive are the calls of the source.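 Rule for the calls: active = inhibition of at least 50%; inactive = inhibition below 50%.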
# Molecular target: NADPH oxidase 1 (Homo sapiens) (UniProt Q9Y5S8)
# Assay: NOX1 inhibitors in colonic epithelial cells, confirmation, luminescence, HT29 cells (AID 2541)
# Details: luminol ROS chemiluminescence, 1 h, at 3.3 µM, active compounds read high
# How it was run: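 Assay system: HT29 colon epithelial cell line with endogenous NOX1; schedule: compound exposure 1 h before probe; detection: luminol chemiluminescence of intracellular ROS; measure: % inhibition of luminescence; replication: triplicate wells per compound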
# NADPH oxidase 1 (Homo sapiens), sequence (Q9Y5S8 whole entry, looked up): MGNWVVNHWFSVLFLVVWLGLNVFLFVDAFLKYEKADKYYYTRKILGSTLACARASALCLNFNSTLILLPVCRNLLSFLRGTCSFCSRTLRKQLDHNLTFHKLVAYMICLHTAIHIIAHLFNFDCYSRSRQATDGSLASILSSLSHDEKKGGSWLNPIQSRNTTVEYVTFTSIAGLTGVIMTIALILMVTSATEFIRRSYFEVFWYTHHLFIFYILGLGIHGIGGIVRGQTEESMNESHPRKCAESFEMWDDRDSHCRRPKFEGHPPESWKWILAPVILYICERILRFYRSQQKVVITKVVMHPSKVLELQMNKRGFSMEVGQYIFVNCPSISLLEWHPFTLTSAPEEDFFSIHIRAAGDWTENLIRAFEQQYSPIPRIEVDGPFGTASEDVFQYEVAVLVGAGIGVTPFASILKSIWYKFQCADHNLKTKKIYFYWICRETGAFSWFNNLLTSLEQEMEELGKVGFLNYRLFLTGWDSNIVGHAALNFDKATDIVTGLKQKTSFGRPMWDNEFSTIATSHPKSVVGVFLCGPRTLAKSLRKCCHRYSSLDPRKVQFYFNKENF
row,inhibition,Structure (SMILES)
1,70.1%,COCCCNC(=S)NNC(=S)Nc1ccccc1
2,81.5%,CCOc1ccccc1Nc1n[nH]c(=S)s1
3,59.2%,CC(=O)c1ccc(NCN2C(=O)/C(=C\N(C)C)NC2=S)cc1
4,54.9%,Cc1ccccc1C(=O)Oc1ccc(-c2csnn2)cc1
5,29.6% (inactive),Nc1nc2[nH]c(=S)[nH]c2c(=O)[nH]1
6,70.8%,S=c1[nH]cc(-c2ccc(Br)cc2)[nH]1
7,16% (inactive),CCOC(=O)c1nsc(/C(C)=N/Nc2ccccc2)c1N
8,108%,Cc1cc(C(=O)NNc2cc(Cl)ccc2Cl)no1
9,6.3% (inactive),Cn1ncc(C(=O)NC(=O)Nc2ccc(F)cc2)c1[N+](=O)[O-]
10,73.6%,Nc1nc(Nc2ccccc2)n[nH]1
11,90.2%,CN(C)c1ccc(NC(=O)Nc2ccc(OCc3ccccc3)cc2)cc1
12,73.6%,CN(C)c1ccc(/C=N/Nc2c(Cl)cncc2Cl)cc1
13,71%,Cc1cc(S(=O)(=O)NNc2ncnc3cc(C(C)(C)C)sc23)c(C)cc1Cl
14,65.4%,CCC(=O)Nc1ccc2c(c1)N(CC)C(C)(C)CC2C (stereo unspecified)
15,37% (inactive),CCN(CC)c1ccc(NC(=O)C2CCCCC2)c(N(CC)CC)n1
16,60.4%,O=C1C=C(I)C(=O)C=C1I
17,78%,O=C(NNc1c([N+](=O)[O-])cc(C(F)(F)F)cc1[N+](=O)[O-])c1ccccc1-n1cccc1
18,92.4%,COc1ccccc1NNC(=O)c1cc(C(C)(C)C)nn1Cc1ccccc1
19,78.4%,Nc1nc(NCc2ccccc2OC(F)(F)F)n[nH]1
20,89%,Cc1cc(Cl)ccc1NC(=S)NNC(=S)Nc1ccc(F)cc1
21,76.1%,CC(C)C(=O)NNc1nc2c(c(=O)n(C)c(=O)n2C)n1Cc1ccc(Cl)cc1
22,63.7%,COC(=O)C1=C(Nc2ccc(O)cc2)CSC1
23,-41.4% (inactive),CCS(=O)(=O)c1ccc(O)c(NC(=O)c2ccccc2C(=O)O)c1
24,11.1% (inactive),O=C1c2ccccc2C(=O)N1CNc1ccc(N2CCOCC2)cc1

row,inhibition,Structure (SMILES)
1,71.9%,O=C(Oc1ccccc1N1CCOCC1)c1cccnc1Oc1ccccc1
2,-27.6% (inactive),CC(=O)/C(C=Nc1cc(C)c(O)c(Cl)c1)=C(\C)O
3,89.3%,CC[n+]1c(C)csc1Nc1ccc(N2CC(C)OC(C)C2)cc1 (stereo unspecified)
4,74.3%,NS(=O)(=O)c1ccc(NNC(=O)c2c(F)cccc2Cl)cc1
5,96.6%,O=c1[nH]nc(N2CCSCC2)[nH]1
6,-22.8% (inactive),O=C(Nc1ccc(Cl)cc1Cl)c1cc([N+](=O)[O-])cc2c1-c1ccc([N+](=O)[O-])cc1C2=O
7,89.2%,COc1cccc(NC(=S)NNc2ccc([N+](=O)[O-])cc2)c1
8,59.5%,CC1CN(c2ccc(NC(=S)NN)cc2)CC(C)O1 (stereo unspecified)
9,95%,O=C(Oc1ccccc1N1CCCCC1)c1ccco1
10,48.3% (inactive),CN(C)c1ccc(NC(=O)Nc2cccs2)cc1
11,58.8%,O=[N+]([O-])c1cc(C(F)(F)F)ccc1Oc1ccc(-c2nnco2)cc1
12,73.9%,O=C(Nc1ccc(N2CCCCC2)cc1)Nc1ccccc1OC(F)(F)F
13,100%,CN(NC=C(C#N)C#N)c1ccccc1[N+](=O)[O-]
14,74.4%,Cc1cc(C)cc(NC(=O)Nc2ccc(N3CCCCC3)cc2)c1
15,81.8%,CC(C)(C)c1csc(NNC(=O)c2ccc(Cl)cc2)n1
16,63.2%,Cc1ccc(SC#N)c(N)n1
17,76.9%,Cc1cc(Br)c(NC(=S)NNc2ccccc2)c(Br)c1
18,78.9%,COc1cccc(NC(=S)NNC(=S)NC2CC3CCC2C3)c1 (stereo unspecified)
19,14% (inactive),CCC1=Nc2cccc3cccc(c23)N1
20,-0.1% (inactive),O=[N+]([O-])c1cc(C(F)(F)F)cc([N+](=O)[O-])c1Sc1ncc2ccccn12
21,84.1%,COc1cc(-c2nc(-c3ccccc3)c(-c3ccccc3)[nH]2)ccc1O
22,97.5%,Cc1noc(C)c1C(=O)Nc1ccc(N2CCOCC2)nc1N1CCOCC1
23,29% (inactive),O=c1c2c(-c3ccc([N+](=O)[O-])cc3)onc2n(-c2ccccc2)c(=O)n1-c1ccccc1
24,11.4% (inactive),CC(C)(C)c1cc2nc(C(F)(F)F)cc(NNC(=O)Nc3ccc(OC(F)(F)F)cc3)n2n1

row,inhibition,Structure (SMILES)
1,88.1%,COc1ccc(C(=O)NNc2c([N+](=O)[O-])cc(C(F)(F)F)cc2[N+](=O)[O-])cc1
2,30.4% (inactive),O=C(Oc1cccc2[nH]ccc12)c1ccc(C(F)(F)F)cc1
3,103%,N#Cc1c(N)sc2c1CCc1ccccc1-2
4,85.4%,O=S(=O)(Nc1ccc(N2CCCCC2)cc1)c1ccccc1
5,72.9%,CCOC(=O)C1=C(Nc2ccc(OC(C)=O)cc2)C(=O)N(C(C)(C)C)C1
6,61.5%,CC1(C)CC(Nc2ccc(Nc3ccccc3)cc2)CC(C)(C)N1
7,56.4%,O=C(Nc1ccc(Cl)cc1)Oc1ccccc1N1CCSCC1
8,70.5%,COc1cc2ncnc(NNC(=O)c3cccs3)c2cc1OC
9,88.4%,S=C(NNc1nccc(-c2cccnc2)n1)Nc1ccccc1
10,11.1% (inactive),O=C1C=CC(=O)N1CCc1ccccc1
11,86.9%,FC(F)(F)c1ccc2c(c1)Nc1ccccc1S2
12,81.6%,Cc1csc2ncnc(NNS(=O)(=O)c3cc(C(F)(F)F)cc(C(F)(F)F)c3)c12
13,87.8%,O=C(Oc1ccccc1N1CCOCC1)c1cccs1
14,44.1% (inactive),COc1cccc(C(=O)CSc2nsc(SCC(=O)c3cccc(OC)c3)c2C#N)c1
15,43.9% (inactive),COc1ccc(OC)c(S(=O)(=O)c2ccc([N+](=O)[O-])cc2Cl)c1
16,-17.1% (inactive),Cc1oc(-c2ccc(Cl)cc2)cc1C(=O)O/N=C(\N)Cc1nc2cccnc2n1C1CC1
17,88.8%,COc1ccc(Cl)cc1NC(=O)Nc1ccc(N(C)C)cc1
18,88.9%,Cn1nc(-c2ccccc2)c(O)c(N=Nc2ccccc2)c1=O
19,9.8% (inactive),O=c1[nH][nH]c2cccc(F)c12
20,101%,Cc1nc(C(F)(F)F)c(C(=O)NNc2ncc(C(F)(F)F)cc2Cl)s1
21,-32.2% (inactive),CCC(CO)Nc1nc2c([nH]1)c(=O)n(C)c(=O)n2C (stereo unspecified)
22,79.7%,c1ccc2c(c1)Nc1nc3ccccc3nc1N2
23,102%,Cc1cc(S(=O)(=O)NNc2ncnc3c2cnn3C)c(C)cc1Cl
24,56.3%,O=c1c(Cl)c2oc3ccccc3nc-2c2ccccc12

row,inhibition,Structure (SMILES)
1,23.7% (inactive),CCN(CC)c1ccc(N=C2C=CC(=O)c3ccccc32)c(C)c1
2,10.4% (inactive),CC1=CC(=O)C(CCC2=CC(=O)C(C)=CC2=O)=CC1=O
3,76.7%,O=C(N/N=C/c1ccc(O)cc1)N/N=C/c1ccc(O)cc1
4,93%,COc1cc2ncnc(NNS(=O)(=O)c3cc(C)c(Cl)cc3C)c2cc1OC
5,95.7%,O=c1[nH]c2ccsc2c(=O)n1CCO
6,81.7%,CCC(=O)N1c2cc(Cl)ccc2-n2c(nn(C(=O)CC)c2=O)N1C(=O)CC
7,74.1%,Nc1nc(NCc2c(Cl)cccc2Oc2ccccc2)n[nH]1
8,77.2%,Cn1cnc(S(=O)(=O)Nc2ccc(N3CCCCC3)cc2)c1
9,62.5%,O=C(O)/C(=N/Nc1ccccc1O)c1ccccc1
10,-39.8% (inactive),c1ccc2c(c1)NC(c1ccc3c(c1)OCO3)O2 (stereo unspecified)
11,37.1% (inactive),CCN(CC)c1ccc(NC(=O)c2c(F)cccc2F)c(N(CC)CC)n1
12,78.6%,Nc1nc(NCc2ccccn2)n[nH]1
13,75%,COc1ccc(N(C)CC(=O)O)c(C(=O)O)c1
14,17.8% (inactive),Cc1ccc(NCN2C(=O)c3ccc([N+](=O)[O-])cc3C2=O)cc1
15,75.9%,CC(=O)Oc1ccc(OC(C)=O)c2c1[C@@H]1C=C[C@H]2CC1
16,92.8%,O=C(NNc1c([N+](=O)[O-])cc(C(F)(F)F)cc1[N+](=O)[O-])c1ccco1
17,84.3%,O=C(Oc1ccccc1N1CCCCC1)c1sc2ccccc2c1Cl
18,63.1%,ON/C=N/c1nnc(C(F)(F)F)s1
19,51.6%,COc1ccc(OC(=O)c2ccc3ncccc3c2)cc1
20,-5.1% (inactive),CCn1c(-c2cc(-c3ccccc3)sc2N)n[nH]c1=S
21,74.1%,COC(=O)c1sccc1-c1ccc(CN2CCCc3cc(OC)ccc32)o1
22,87.5%,CCOC(=O)C(=CNNc1ccnc2cc(Cl)ccc12)C(=O)OCC
23,26.5% (inactive),COc1ccc2c(c1)CCCN2Cc1c[nH]c2ccccc12
24,33.3% (inactive),CSC1=NS(=O)(=O)c2c(C)nn(C)c2S1
